# Measured values reported in ChEMBL document CHEMBL1811853, “Design and evaluation of 3-aminopyrazolopyridinone kinase inhibitors inspired by the natural product indirubin” (Bioorg Med Chem, 2011).
# How the values were obtained:
# [1] = target: RAC-beta serine/threonine-protein kinase (Homo sapiens) (UniProt P31751); assay: Inhibition of AKT2 at 30 uM by microfluidic mobility shift assay
# How it was run: (§1)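 Single-concentration screen, singlicate, 30 uM final (diluted from 1 mM DMSO solutions), fluorescently tagged peptide substrate appropriate to each kinase, ATP at apparent Km for each protein. Phosphorylated and unphosphorylated peptides separated electrophoretically; conversion is the phosphorylated peak area over the sum of both peaks. No-inhibitor and no-ATP controls; H89 reference on each plate.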
# [2] = target: RAC-alpha serine/threonine-protein kinase (Homo sapiens) (UniProt P31749); assay: Inhibition of AKT1 at 30 uM by microfluidic mobility shift assay; how it was run: as §1
# Chain of RAC-alpha serine/threonine-protein kinase (Homo sapiens) (P31749 whole entry): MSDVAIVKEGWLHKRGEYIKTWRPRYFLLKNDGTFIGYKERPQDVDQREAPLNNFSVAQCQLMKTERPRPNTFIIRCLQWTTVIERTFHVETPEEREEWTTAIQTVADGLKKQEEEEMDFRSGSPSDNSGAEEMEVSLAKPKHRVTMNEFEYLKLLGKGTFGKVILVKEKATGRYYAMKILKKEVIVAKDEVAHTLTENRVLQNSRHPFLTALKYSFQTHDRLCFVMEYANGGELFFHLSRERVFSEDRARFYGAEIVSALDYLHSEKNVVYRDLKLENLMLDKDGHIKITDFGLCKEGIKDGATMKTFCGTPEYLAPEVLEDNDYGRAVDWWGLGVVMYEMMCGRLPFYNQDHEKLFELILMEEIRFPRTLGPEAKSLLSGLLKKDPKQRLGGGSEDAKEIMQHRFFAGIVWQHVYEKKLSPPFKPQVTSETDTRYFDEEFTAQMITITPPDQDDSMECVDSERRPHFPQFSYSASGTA
# [3] = target: T1, Aurora kinase A (Homo sapiens) (UniProt O14965); assay: Inhibition of AurA at 30 uM by microfluidic mobility shift assay; how it was run: as §1
# T1 sequence (whole entry): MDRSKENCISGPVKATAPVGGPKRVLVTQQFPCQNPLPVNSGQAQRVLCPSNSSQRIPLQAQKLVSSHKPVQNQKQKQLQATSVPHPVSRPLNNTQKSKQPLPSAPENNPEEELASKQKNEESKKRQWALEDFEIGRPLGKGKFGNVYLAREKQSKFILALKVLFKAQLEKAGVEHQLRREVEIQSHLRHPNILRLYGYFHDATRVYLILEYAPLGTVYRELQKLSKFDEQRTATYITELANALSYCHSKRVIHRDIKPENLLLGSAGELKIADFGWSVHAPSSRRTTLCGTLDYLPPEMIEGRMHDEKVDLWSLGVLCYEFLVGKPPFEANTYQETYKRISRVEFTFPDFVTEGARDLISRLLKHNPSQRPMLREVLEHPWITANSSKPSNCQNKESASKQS
# [4] = target: Mitogen-activated protein kinase 3 (Homo sapiens) (UniProt P27361); assay: Inhibition of ERK1 at 30 uM by microfluidic mobility shift assay; how it was run: as §1
# Chain of Mitogen-activated protein kinase 3 (Homo sapiens) (P27361 whole entry): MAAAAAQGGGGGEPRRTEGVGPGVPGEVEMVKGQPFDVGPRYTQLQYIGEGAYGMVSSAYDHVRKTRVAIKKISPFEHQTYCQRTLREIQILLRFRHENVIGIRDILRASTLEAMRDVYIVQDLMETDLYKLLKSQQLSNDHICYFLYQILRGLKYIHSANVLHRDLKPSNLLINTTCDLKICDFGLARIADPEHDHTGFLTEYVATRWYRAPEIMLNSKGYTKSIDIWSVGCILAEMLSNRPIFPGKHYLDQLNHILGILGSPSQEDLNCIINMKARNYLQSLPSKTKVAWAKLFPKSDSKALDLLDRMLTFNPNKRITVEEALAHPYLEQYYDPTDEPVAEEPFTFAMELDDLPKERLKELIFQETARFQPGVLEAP
# [5] = target: T2, Serine/threonine-protein kinase Chk1 (Homo sapiens) (UniProt O14757); assay: Inhibition of CHK1 at 30 uM by microfluidic mobility shift assay; how it was run: as §1
# T2 sequence (whole entry): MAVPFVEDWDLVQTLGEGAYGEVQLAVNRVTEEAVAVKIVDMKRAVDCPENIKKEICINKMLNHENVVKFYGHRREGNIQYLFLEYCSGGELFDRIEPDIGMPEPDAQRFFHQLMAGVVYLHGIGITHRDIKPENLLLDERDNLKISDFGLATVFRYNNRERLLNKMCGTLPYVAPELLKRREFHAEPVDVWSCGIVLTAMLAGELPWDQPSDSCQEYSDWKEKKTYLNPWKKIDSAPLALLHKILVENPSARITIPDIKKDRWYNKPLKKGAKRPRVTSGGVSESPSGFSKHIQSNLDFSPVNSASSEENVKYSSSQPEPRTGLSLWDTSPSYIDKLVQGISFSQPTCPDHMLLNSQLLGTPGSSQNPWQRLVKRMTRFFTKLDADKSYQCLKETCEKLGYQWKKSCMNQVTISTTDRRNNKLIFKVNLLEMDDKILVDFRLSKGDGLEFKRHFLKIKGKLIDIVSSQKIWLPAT
# [6] = target: Ribosomal protein S6 kinase alpha-5 (Homo sapiens) (UniProt O75582); assay: Inhibition of MSK1 at 30 uM by microfluidic mobility shift assay; how it was run: as §1
# Chain of Ribosomal protein S6 kinase alpha-5 (Homo sapiens) (O75582 whole entry, looked up): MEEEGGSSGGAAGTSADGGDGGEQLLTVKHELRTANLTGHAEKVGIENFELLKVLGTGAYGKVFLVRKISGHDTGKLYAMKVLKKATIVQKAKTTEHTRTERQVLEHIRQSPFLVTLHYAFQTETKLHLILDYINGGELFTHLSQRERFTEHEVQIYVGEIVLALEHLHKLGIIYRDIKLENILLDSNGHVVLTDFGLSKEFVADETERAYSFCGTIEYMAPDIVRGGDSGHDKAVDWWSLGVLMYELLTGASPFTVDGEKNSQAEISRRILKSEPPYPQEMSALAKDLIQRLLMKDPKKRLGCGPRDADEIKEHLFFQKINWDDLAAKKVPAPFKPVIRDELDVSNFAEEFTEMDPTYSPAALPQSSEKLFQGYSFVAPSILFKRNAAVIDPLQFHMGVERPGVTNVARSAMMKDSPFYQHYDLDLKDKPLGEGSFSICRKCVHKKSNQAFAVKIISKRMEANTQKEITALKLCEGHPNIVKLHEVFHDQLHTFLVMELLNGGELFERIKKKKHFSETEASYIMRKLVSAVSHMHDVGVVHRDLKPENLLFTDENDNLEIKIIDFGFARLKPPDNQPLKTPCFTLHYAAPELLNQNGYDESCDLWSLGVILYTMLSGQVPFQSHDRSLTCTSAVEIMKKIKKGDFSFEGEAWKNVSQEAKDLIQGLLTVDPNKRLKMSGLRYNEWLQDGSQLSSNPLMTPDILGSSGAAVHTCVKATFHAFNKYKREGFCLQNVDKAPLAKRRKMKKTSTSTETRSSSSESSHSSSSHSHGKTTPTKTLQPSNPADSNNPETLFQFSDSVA
# [7] = target: Glycogen synthase kinase-3 beta (Homo sapiens) (UniProt P49841); assay: Inhibition of GSK3B at 30 uM by microfluidic mobility shift assay; how it was run: as §1
# Chain of Glycogen synthase kinase-3 beta (Homo sapiens) (P49841 whole entry, looked up): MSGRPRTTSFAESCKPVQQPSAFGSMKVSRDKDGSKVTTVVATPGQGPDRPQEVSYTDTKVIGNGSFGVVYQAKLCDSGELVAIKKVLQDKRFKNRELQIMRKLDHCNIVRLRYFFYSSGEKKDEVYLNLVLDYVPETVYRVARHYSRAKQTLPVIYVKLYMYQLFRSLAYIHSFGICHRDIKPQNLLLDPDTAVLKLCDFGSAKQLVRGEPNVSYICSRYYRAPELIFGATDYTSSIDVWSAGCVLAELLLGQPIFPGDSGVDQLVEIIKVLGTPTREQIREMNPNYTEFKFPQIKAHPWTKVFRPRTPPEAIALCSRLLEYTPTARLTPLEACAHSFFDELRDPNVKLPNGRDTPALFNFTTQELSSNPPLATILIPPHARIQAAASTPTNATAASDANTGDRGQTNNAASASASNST
# [8] = target: Serine/threonine-protein kinase Chk2 (Homo sapiens, UniProt O96017); assay: Inhibition of CHK2 at 30 uM by microfluidic mobility shift assay; how it was run: as §1
# Chain of Serine/threonine-protein kinase Chk2 (O96017 whole entry): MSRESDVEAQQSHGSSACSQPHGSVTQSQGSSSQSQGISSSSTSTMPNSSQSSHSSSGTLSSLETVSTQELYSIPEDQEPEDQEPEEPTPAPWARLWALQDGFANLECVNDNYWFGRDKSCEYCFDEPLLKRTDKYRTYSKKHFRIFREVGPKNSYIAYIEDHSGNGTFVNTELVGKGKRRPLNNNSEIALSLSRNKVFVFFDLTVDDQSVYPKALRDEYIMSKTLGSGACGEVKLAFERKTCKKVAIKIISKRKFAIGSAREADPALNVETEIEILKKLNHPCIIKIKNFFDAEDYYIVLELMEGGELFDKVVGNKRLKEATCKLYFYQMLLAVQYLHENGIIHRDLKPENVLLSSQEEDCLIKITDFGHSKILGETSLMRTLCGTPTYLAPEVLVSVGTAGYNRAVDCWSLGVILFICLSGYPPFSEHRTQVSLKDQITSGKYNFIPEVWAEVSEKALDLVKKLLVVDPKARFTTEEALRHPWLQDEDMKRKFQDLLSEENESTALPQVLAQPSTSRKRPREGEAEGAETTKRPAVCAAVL
# [9] = target: T3, Protein kinase C zeta type (Homo sapiens) (UniProt Q05513); assay: Inhibition of PKCz at 30 uM by microfluidic mobility shift assay; how it was run: as §1
# T3 sequence (whole entry): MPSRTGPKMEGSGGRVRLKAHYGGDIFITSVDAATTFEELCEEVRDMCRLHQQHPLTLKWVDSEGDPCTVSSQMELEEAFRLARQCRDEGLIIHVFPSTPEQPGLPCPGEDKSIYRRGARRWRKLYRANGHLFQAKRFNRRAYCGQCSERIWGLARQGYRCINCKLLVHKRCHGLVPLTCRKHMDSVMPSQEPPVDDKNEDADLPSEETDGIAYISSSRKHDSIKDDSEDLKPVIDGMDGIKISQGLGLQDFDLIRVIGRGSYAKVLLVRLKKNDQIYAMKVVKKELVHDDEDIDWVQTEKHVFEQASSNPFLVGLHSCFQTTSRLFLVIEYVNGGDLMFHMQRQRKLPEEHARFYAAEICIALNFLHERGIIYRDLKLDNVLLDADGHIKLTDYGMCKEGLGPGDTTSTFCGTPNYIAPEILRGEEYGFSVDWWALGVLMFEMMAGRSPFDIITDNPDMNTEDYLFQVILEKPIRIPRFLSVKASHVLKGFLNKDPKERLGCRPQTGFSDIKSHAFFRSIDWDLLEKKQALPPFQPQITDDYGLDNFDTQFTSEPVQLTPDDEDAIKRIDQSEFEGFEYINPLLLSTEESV
# [10] = target: Tyrosine-protein kinase Fyn (Homo sapiens, UniProt P06241); assay: Inhibition of FYN at 30 uM by microfluidic mobility shift assay; how it was run: as §1
# Chain of Tyrosine-protein kinase Fyn (P06241 2-537 limits assumed): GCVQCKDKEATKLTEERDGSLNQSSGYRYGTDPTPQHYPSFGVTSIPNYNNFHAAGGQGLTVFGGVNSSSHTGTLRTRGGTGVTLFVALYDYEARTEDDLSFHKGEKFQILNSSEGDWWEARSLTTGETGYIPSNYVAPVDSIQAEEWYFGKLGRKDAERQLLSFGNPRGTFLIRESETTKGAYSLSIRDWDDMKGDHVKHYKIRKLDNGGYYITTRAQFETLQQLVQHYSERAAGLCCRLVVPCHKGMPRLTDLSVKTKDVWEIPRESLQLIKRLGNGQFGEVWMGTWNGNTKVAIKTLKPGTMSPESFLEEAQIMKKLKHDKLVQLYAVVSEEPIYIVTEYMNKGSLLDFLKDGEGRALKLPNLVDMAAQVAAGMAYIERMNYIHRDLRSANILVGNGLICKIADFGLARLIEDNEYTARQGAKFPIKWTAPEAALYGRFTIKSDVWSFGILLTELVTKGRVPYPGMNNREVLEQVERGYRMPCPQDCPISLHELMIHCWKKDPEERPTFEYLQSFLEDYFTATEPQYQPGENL
# [11] = Inhibition of PKA at 30 uM by microfluidic mobility shift assay; how it was run: as §1
# [12] = target: Mitogen-activated protein kinase 14 (Homo sapiens, UniProt Q16539); assay: Inhibition of p38alpha at 30 uM by microfluidic mobility shift assay; how it was run: as §1
# Chain of Mitogen-activated protein kinase 14 (Q16539 whole entry): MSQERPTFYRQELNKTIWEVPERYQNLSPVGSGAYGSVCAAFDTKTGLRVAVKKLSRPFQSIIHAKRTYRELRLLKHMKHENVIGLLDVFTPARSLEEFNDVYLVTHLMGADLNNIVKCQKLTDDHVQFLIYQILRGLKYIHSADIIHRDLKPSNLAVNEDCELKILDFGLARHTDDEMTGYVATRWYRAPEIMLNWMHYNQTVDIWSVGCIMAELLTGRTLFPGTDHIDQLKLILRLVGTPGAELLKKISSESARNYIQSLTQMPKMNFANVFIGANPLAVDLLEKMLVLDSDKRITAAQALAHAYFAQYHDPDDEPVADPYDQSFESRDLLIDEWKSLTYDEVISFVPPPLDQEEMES
# [13] = target: Tyrosine-protein kinase ABL1 (Homo sapiens, UniProt P00519); assay: Inhibition of ABL at 30 uM by microfluidic mobility shift assay; how it was run: as §1
# Chain of Tyrosine-protein kinase ABL1 (P00519 whole entry): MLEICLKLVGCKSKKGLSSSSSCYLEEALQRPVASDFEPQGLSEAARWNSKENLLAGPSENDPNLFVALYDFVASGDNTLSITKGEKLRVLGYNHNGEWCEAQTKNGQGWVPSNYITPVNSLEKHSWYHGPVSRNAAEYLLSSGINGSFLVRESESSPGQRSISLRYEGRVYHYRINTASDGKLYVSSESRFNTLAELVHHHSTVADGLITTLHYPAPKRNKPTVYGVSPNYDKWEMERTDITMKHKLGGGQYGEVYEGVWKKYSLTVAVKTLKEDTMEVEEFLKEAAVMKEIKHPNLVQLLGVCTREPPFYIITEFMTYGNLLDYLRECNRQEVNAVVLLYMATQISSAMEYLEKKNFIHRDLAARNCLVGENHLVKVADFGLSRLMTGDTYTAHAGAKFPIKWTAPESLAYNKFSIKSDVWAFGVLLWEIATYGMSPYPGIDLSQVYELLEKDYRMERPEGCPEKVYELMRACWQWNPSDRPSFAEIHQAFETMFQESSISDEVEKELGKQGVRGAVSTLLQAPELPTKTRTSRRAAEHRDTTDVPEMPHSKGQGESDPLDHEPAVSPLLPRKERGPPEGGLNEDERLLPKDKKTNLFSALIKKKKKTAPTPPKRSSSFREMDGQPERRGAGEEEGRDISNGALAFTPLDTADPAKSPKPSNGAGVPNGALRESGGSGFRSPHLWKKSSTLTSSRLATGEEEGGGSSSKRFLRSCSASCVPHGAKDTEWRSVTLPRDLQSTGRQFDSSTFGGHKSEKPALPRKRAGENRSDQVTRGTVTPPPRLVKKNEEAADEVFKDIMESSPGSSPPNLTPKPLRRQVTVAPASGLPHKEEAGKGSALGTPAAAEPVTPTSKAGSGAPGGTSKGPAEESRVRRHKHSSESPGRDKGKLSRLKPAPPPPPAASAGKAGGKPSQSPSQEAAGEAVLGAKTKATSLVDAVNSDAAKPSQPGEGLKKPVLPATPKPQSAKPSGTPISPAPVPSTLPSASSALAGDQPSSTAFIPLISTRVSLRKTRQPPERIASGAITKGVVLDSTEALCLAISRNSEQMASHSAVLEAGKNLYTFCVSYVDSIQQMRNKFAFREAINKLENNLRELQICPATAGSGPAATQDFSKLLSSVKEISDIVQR
structure (smiles),measurement,setting,value
COc1ccc(-c2cc3nn(-c4ccccc4)c(N)c3c(=O)[nH]2)cc1,inhibition,[1],0%
same,inhibition,[2],16%
same,inhibition,[3],10%
same,inhibition,[4],8%
same,inhibition,[5],5%
same,inhibition,[6],6%
same,inhibition,[7],14%
same,inhibition,[8],-3%
same,inhibition,[9],0%
same,inhibition,[10],88%
same,inhibition,[11],-6%
same,inhibition,[12],38%
same,inhibition,[13],89%
COc1cccc(-c2cc3c(c(N)nn3C)c(=O)[nH]2)c1,inhibition,[1],1%
same,inhibition,[2],-5%
same,inhibition,[3],17%
same,inhibition,[4],19%
same,inhibition,[5],27%
same,inhibition,[6],2%
same,inhibition,[7],61%
same,inhibition,[8],31%
same,inhibition,[9],6%
same,inhibition,[10],23%
same,inhibition,[11],7%
same,inhibition,[12],2%
same,inhibition,[13],21%
Nc1n[nH]c2c3c([nH]c(=O)c12)CCCC3,inhibition,[1],-1%
same,inhibition,[2],-3%
same,inhibition,[3],12%
same,inhibition,[4],5%
same,inhibition,[5],17%
same,inhibition,[6],1%
same,inhibition,[7],23%
same,inhibition,[8],7%
same,inhibition,[9],-5%
same,inhibition,[10],11%
same,inhibition,[11],2%
same,inhibition,[12],-4%
same,inhibition,[13],0%
